These results are taken from ChEMBL document CHEMBL3407350, “Synthesis and anti-hepatitis B virus activity of C4 amide-substituted isosteviol derivatives” (Bioorg Med Chem, 2015).

For orientation: IC50 means the point on the concentration scale where inhibition reaches its midpoint.

In data set [1] the test system is Hepatitis B virus. The data set is described as follows: Antiviral activity against HBV infected in human HepG2(2.2.15) cells assessed as inhibition of surface antigen secretion by EIA. The format is functional, organism-based. The gist of the method: (§1)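 HepG2 2.2.15 cells (HepG2 stably carrying a head-to-tail HBV DNA dimer; MEM, 10% FBS, 37 °C, 5% CO2) treated with compound for 3 days; conditioned medium assayed for secreted HBsAg and HBeAg by enzyme immunoassay; mean and SD, n = 3; IC50 taken as 50% inhibitory concentration.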

A short description of data set [2]: Selectivity index, ratio of TC50 for human HepG2(2.2.15) cells to IC50 for HBV infected in human HepG2(2.2.15) cells assessed as inhibition of surface antigen secretion. Summed up: (§2)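 Selectivity index computed as TC50 (MTS, HepG2 2.2.15, 3 days) divided by IC50 for HBsAg, HBeAg or virion DNA inhibition in the same cell line.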
Data set [3] can be described thus: Cytotoxicity against human HepG2(2.2.15) cells. As to conditions: read-out: TC50 (the source's name). Format: cell-based. The gist of the method:
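Cytotoxicity by MTS: HepG2 2.2.15 cells seeded at 4×10^4 cells/ml for 24 h, exposed to serial dilutions 2.5–160 µg/ml for 3 days; four replicates, viability expressed relative to untreated control; TC50 as 50% cytotoxic concentration.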

The subject of data set [4] is Hepatitis B virus. In words: Antiviral activity against HBV infected in human HepG2(2.2.15) cells assessed as inhibition of e antigen secretion by EIA. The format is functional, organism-based. Summed up: as §1
The nature of data set [5]: Selectivity index, ratio of TC50 for human HepG2(2.2.15) cells to IC50 for HBV infected in human HepG2(2.2.15) cells assessed as inhibition of e antigen secretion. Summed up:
as §2

In data set [6] the test system is Hepatitis B virus. In words: Antiviral activity against HBV infected in human HepG2(2.2.15) cells assessed as inhibition of viral DNA replication. The format is functional, organism-based. The gist of the method:
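Secreted virion DNA from HepG2 2.2.15 cells after 3 days of compound treatment; HBV DNA isolated from conditioned medium and quantified by SYBR Green real-time PCR (45 cycles, 95 °C 15 s / 58 °C 1 min); mean and SD, n = 3; IC50 as 50% inhibitory concentration.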

Data set [7] is described as follows: Selectivity index, ratio of TC50 for human HepG2(2.2.15) cells to IC50 for HBV infected in human HepG2(2.2.15) cells assessed as inhibition of viral DNA replication. The gist of the method: as §2

In brackets after ≈: the same amount, converted by molar mass.

As for `COc1ccc(C(=O)N[C@]2(C)CCC[C@@]3(C)[C@@H]4CC[C@@]5(C)C[C@]4(CC[C@@H]32)CC5=O)cc1`, the half-inhibitory concentration (IC50) in data set [1] worked out at 18.8 µg/mL (≈ 44.3 µM). Further, the “Selectivity Index” value in data set [2] turned out to be 1.2. Moreover, the CC50 in data set [3] is 22.4 µg/mL (≈ 53 µM).

`O=c1[nH]cc(F)c(=O)[nH]1` [FLUOROURACIL]: the CC50 in data set [3] came to 6.12 µg/mL (≈ 47 µM).

Take `C[C@@]12CC[C@@H]3[C@@](CC[C@H]4[C@@]3(C)CCC[C@@]4(C)NC(=O)c3ccc(Br)cc3)(CC1=O)C2`: the IC50 in data set [1] is 10.5 µg/mL (≈ 22.3 µM). Besides, in data set [2], the “Selectivity Index” value came out at 1.41. For the same compound, the CC50 in data set [3] turned out to be 14.9 µg/mL (≈ 31.5 µM).

As for `CCc1ccc(C(=O)N[C@]2(C)CCC[C@@]3(C)[C@@H]4CC[C@@]5(C)C[C@]4(CC[C@@H]32)CC5=O)cc1`, the IC50 in data set [1] came to 5.57 µg/mL (≈ 13.2 µM); in data set [4], 7.38 µg/mL (≈ 17.5 µM); in data set [6], 11.2 µg/mL (≈ 26.6 µM). Further, the “Selectivity Index” value in data set [2] turned out to be 3.8; in data set [5], 2.87; in data set [7], 1.89. Besides, the CC50 in data set [3] was 21.2 µg/mL (≈ 50.3 µM).

Take `C[C@@]12CC[C@@H]3[C@@](CC[C@H]4[C@@]3(C)CCC[C@@]4(C)NC(=O)c3ccc(I)cc3)(CC1=O)C2`: in data set [3], the CC50 was found to be 10.5 µg/mL (≈ 20.3 µM).

Turning to `C[C@@]12CC[C@@H]3[C@@](CC[C@H]4[C@@]3(C)CCC[C@@]4(C)NC(=O)c3ccc(F)cc3)(CC1=O)C2`, the IC50 in data set [1] came out at 4.17 µg/mL (≈ 10.1 µM); in data set [4], 12.8 µg/mL (≈ 31.1 µM); in data set [6], 7.44 µg/mL (≈ 18.1 µM). Also, the “Selectivity Index” value in data set [2] is recorded as 4.73; in data set [5], 1.54; in data set [7], 2.65. Moreover, in data set [3], the CC50 is 19.7 µg/mL (≈ 48 µM).
